Bioassay records: PubChem, Broad Institute
INS-1E GSIS act: GLuc luminescence reporter in INS-1E cells, primary screen for activators of glucose-dependent secretion of insulin. INS-1E GLuc reporter insulin secretion, 2-3 h. activation, % at 16.6 µM. actives 0.61% (n = 370,000);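 active means lowest replicate activation of at least 40%, so every replicate reaches that level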
miR-122 sensor: miR-122 inhibition in Huh7 cells. Huh7 miR-122 Renilla luciferase sensor, 48 h; neutral wells = 0, positive control = 100. activation (reporter increase), % at 12.5 µM. actives 0.3% (n = 340,000);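 active means mean replicate activation score at least 90 and every replicate individually at or above 90; inconclusive means only one of the two criteria met; inactive means neither criterion met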;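 further: higher luciferase means less miR-122 activity so hits act as miR-122 inhibitors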
ERAP1 inh: blocks human ERAP1 aminopeptidase activity; actives 0.15% (n = 340,000); recombinant ERAP1, Leu-AMC fluorescence, 60 min; AID 652197; inhibition, % at 10.7 µM; Q9NZ08;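 active means mean replicate inhibition of at least 30%, or all replicates individually reaching that 30% level; inactive means mean below 30% and not every replicate reaching it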
F508del corr: correctors of CFTR F508del function in bronchial epithelial cells; activity (quench increase), % at 7.58 µM; CFBE cells, YFP halide quenching; stimulated with forskolin plus potentiator P3; % fluorescence drop versus neutral controls; AID 720511; actives 0.36% (n = 350,000);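 active means mean added fluorescence quench of at least 8% versus neutral control, with both replicates also reaching 8%; inconclusive means only one of the mean or replicate conditions met; inactive means mean below 8% and not both replicates reaching 8%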;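 further: cells transiently co-express mutant CFTR-F508del with the halide-sensitive YFP; corrector assay measuring rescue of mutant channel to the surface after 24 h compound exposure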
E-selectin induc: induces E-selectin expression in human endothelial cells; HUVEC E-selectin immunofluorescence imaging; normalized: neutral wells 0, TNF-alpha wells 100; P16581; activation, % at 7.58 µM; actives 0.37% (n = 260,000);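 active means mean E-selectin-positive cell signal at least 10% of the positive control, reached in at least 60% of replicates, without over 20% cell loss; inconclusive means no rule given, readout overlaps actives, possibly toxicity-flagged; inactive means the rest, including those meeting only one limit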
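Assay system: HUVEC, human umbilical vein endothelial cells / Amount: 3,000 HUVEC/well / Controls: TNF-alpha positive control, DMSO neutral control / Compound dosing: single concentration / Medium: EGM-2 over gelatin coat / Evaluation: percent E-selectin-positive cells / Signal: immunofluorescence imaging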
DENV2 CPE: inhibitors of DENV2 cytopathic effect. actives 1.7% (n = 350,000). AID 651640. DENV2-infected cells, cytopathic effect rescue, plate reader. CPE inhibition, % at 9.99 µM; in the data active means CPE inhibition above about 20%, passing the limit was not always enough; inconclusive means no clear call, values can overlap the other calls; tested in BHK-21 cells
Numbers stand for hits; . = inactive; ? = inconclusive; / = no result shown; ! = not confirmed by another sample. Sampled rows, rich in hits. Any-hit rate of the full collection: about 2.6%.

SMILES	INS-1E GSIS act	miR-122 sensor	ERAP1 inh	F508del corr	E-selectin induc	DENV2 CPE
C[C@H](CO)N1C[C@H](C)[C@H](CN(C)Cc2ccccc2C(=O)O)Oc2ncc(C3=CCCC3)cc2C1=O	.	.	.	.	.	.
CCC(N=c1cc(-c2ccc(OC)cc2)oc2ccc(C)cc12)C(=O)O (stereo not drawn)	.	/	/	/	/	/
CCCN1CCC(=O)N([C@H](CSc2ccc(Br)cc2)Cc2ccccc2)CC1	.	.	.	.	.	.
C[C@H]1CN(C)C(=O)c2cccc(N(C)C)c2O[C@H]1CN(C)C	.	/	/	/	/	/
C[C@@H]1CCCCO[C@@H](CN(C)C)[C@@H](C)CN([C@H](C)CO)C(=O)c2cc(NC(=O)C3CCCCC3)ccc2O1	.	.	.	.	.	?
O=C(c1ccccn1)N1C[C@@H]2[C@H](c3ccccc31)[C@@H](CO)N2C(=O)c1ccccn1	.	.	/	.	.	68.8
C[C@@H]1CN([C@H](C)CO)S(=O)(=O)c2ccc(-c3ccc(C#N)cc3)cc2O[C@H]1CN(C)Cc1cccc(F)c1	.	.	.	8.1	.	.
O=C(C[C@@H]1C=C[C@@H](NC(=O)C2CCC2)[C@H](CO)O1)NCc1ccncc1	.	/	.	.	.	.
COc1ccc(CNC(=O)C[C@H]2C=C[C@H](NC(=O)CN(C)C)[C@@H](CO)O2)cc1	.	/	.	.	.	.
C[C@H](CO)N1C[C@H](C)[C@@H](CN(C)C(=O)NC2CCCCC2)Oc2ccc(NC(=O)C3CC3)cc2C1=O	.	.	.	.	.	56!
CCCNC(=O)Nc1ccc2c(c1)OC[C@H](C)N(C(=O)c1ccccc1F)C[C@H](C)[C@@H](OC)CN(C)C2=O	.	/	.	.	.	.
CC(C)=CCOc1c2ccoc2c(OCC=C(C)C)c2oc(=O)ccc12	.	.	.	.	/	.
COc1cc(-c2noc(C)c2C#Cc2ccccn2)cc(OC)c1OC	.	/	.	10.0	.	.
C[C@@H](NC(=O)C[C@H]1C[C@@H]2c3cc(NS(C)(=O)=O)ccc3O[C@@H]2[C@H](CO)O1)c1ccccc1	.	.	.	.	.	.
CCOC(=O)c1c(-c2ccc(C)o2)csc1NC(=O)CSc1nnc(C)s1	/	.	/	/	/	/
O=C(Cc1cccnc1)N1CC[C@H]2[C@H](CO)Nc3ccc(C#Cc4cccc(F)c4)cc3[C@H]21	.	/	.	.	.	62
CC(C)CCNC(=O)C(=O)Nc1ccc2c(c1)N(S(=O)(=O)c1cccs1)CCC2	.	.	.	12	.	.
C=CC[N+](C)(C)CCCNC(=O)/C=N/O	.	/	69	/	.	.
O=C(Nc1ccccc1)N1CCCCN2[C@H](CO)[C@H](c3ccc(Br)cc3)[C@@H]2C1	.	.	.	.	.	28
COCC(=O)NC[C@@H]1[C@H](c2ccc(C3=CCCC3)cc2)[C@H](CO)N1C(=O)C1CC1	.	.	.	.	.	.
COc1cccc(C(=O)Nc2sc3c(c2C(=O)O)CCCC3)c1	.	/	.	.	.	.
CC(OC(=O)c1ccc(O)cc1)C(=O)Nc1nc(-c2ccccc2)cs1 (stereo not drawn)	.	.	.	.	.	38
CO[C@H]1CN(C)C(=O)c2ccc(NC(C)=O)cc2OC[C@@H](C)N(Cc2nccs2)C[C@@H]1C	.	.	.	.	.	.
C[C@@H]1CN([C@@H](C)CO)C(=O)c2cc(NC(=O)Nc3ccc4c(c3)OCO4)ccc2O[C@@H](C)CCCCO[C@H]1CN(C)Cc1ccncc1	.	.	.	.	.	.
C[C@@H]1CN([C@@H](C)CO)S(=O)(=O)c2ccc(Br)cc2O[C@H]1CN(C)C(=O)CN(C)C	.	.	.	.	.	.
O=C(O)C[C@@H]1C[C@@H]2c3cc(NC(=O)C4CCOCC4)ccc3O[C@@H]2[C@H](CO)O1	.	/	.	.	.	28
